# Activity calls are given as the source filed them.
# How the values were obtained:
# [1] = tested on: Mus musculus; assay: Anticonvulsant activity in mouse assessed as protection against maximal electric shock-induced seizures at 100 mg/kg, ip measured after 0.5 hrs; type: functional, organism-based
# In short: (§1)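 Mice dosed ip with suspension in 0.5% methylcellulose; maximal electroshock applied at the listed time after dosing. Protection = abolition of hindlimb tonic extension component of seizure; reported as animals protected/animals tested.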
# [2] = tested on: Mus musculus; assay: Anticonvulsant activity in mouse assessed as protection against maximal electric shock-induced seizures at 100 mg/kg, ip measured after 4 hrs; type: functional, organism-based; in short: as §1
# [3] = tested on: Mus musculus; assay: Neurotoxicity in mouse at 300 mg/kg, ip after 0.5 hrs by rotarod test; type: toxicity, organism-based; conditions: in vivo
# In short: (§2)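 Mice were dosed ip with compound suspended in 0.5% methylcellulose. Rotarod: a 1 in. knurled rod turning at 6 rpm. Neurotoxicity was scored as failure to stay on the rod for at least 1 min in each of three trials. Results are given as the number of animals affected out of the number tested.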
# [4] = tested on: Mus musculus; assay: Anticonvulsant activity in mouse assessed as protection against subcutaneous pentylenetetrazol-induced seizures at 30 mg/kg, ip measured after 4 hrs; type: functional, organism-based
# In short: (§3)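 Mice dosed ip as 0.5% methylcellulose suspension; pentylenetetrazole 85 mg/kg in 0.9% NaCl injected subcutaneously into posterior midline, animals watched at least 30 min. Protection = no threshold seizure (single clonic spasm episode lasting ≥5 s); scored protected/tested.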
# [5] = tested on: Mus musculus; assay: Neurotoxicity in mouse at 30 mg/kg, ip after 0.5 hrs by rotarod test; type: toxicity, organism-based; conditions: in vivo; in short: as §2
# [6] = tested on: Mus musculus; assay: Neurotoxicity in mouse at 30 mg/kg, ip after 4 hrs by rotarod test; type: toxicity, organism-based; conditions: in vivo; in short: as §2
# [7] = tested on: Mus musculus; assay: Anticonvulsant activity in mouse assessed as protection against subcutaneous pentylenetetrazol-induced seizures at 300 mg/kg, ip measured after 4 hrs; type: functional, organism-based; in short: as §3
# [8] = tested on: Mus musculus; assay: Anticonvulsant activity in mouse assessed as protection against maximal electric shock-induced seizures at 30 mg/kg, ip measured after 0.5 hrs; type: functional, organism-based; in short: as §1
# [9] = tested on: Mus musculus; assay: Anticonvulsant activity in mouse assessed as protection against maximal electric shock-induced seizures at 30 mg/kg, ip measured after 4 hrs; type: functional, organism-based; in short: as §1
# [10] = tested on: Mus musculus; assay: Neurotoxicity in mouse at 100 mg/kg, ip after 0.5 hrs by rotarod test; type: toxicity, organism-based; conditions: in vivo; in short: as §2
# [11] = tested on: Mus musculus; assay: Anticonvulsant activity in mouse assessed as protection against subcutaneous pentylenetetrazol-induced seizures at 30 mg/kg, ip measured after 0.5 hrs; type: functional, organism-based; in short: as §3
# [12] = tested on: Mus musculus; assay: Anticonvulsant activity in mouse assessed as protection against subcutaneous pentylenetetrazol-induced seizures at 100 mg/kg, ip measured after 0.5 hrs; type: functional, organism-based; in short: as §3
# [13] = tested on: Rattus norvegicus; assay: Anticonvulsant activity in rat assessed as protection against maximal electric shock-induced seizures at 30 mg/kg, po measured after 4 hrs; type: functional, organism-based
# In short: (§4)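 Rats dosed ip or orally as 0.5% methylcellulose suspension; maximal electroshock at listed time. Protection = abolition of hindlimb tonic extension; 4 rats per group, scored protected/tested.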
# [14] = tested on: Rattus norvegicus; assay: Anticonvulsant activity in rat assessed as protection against maximal electric shock-induced seizures at 30 mg/kg, po measured after 1 hr; type: functional, organism-based; in short: as §4
# [15] = tested on: Mus musculus; assay: Anticonvulsant activity in mouse assessed as protection against subcutaneous pentylenetetrazol-induced seizures at 100 mg/kg, ip measured after 4 hrs; type: functional, organism-based; in short: as §3
# [16] = tested on: Rattus norvegicus; assay: Anticonvulsant activity in rat assessed as protection against maximal electric shock-induced seizures at 30 mg/kg, po measured after 2 hrs; type: functional, organism-based; in short: as §4
# [17] = tested on: Rattus norvegicus; assay: Neurotoxicity in rat at 30 mg/kg, po after 1 hr by rotarod test; type: toxicity, organism-based; conditions: in vivo
# [18] = tested on: Rattus norvegicus; assay: Neurotoxicity in rat at 30 mg/kg, po after […] by rotarod test; type: toxicity, organism-based; conditions: in vivo
# [19] = tested on: Rattus norvegicus; assay: Neurotoxicity in rat at 30 mg/kg, po after 0.5 hrs by rotarod test; type: toxicity, organism-based; conditions: in vivo
# [20] = tested on: Rattus norvegicus; assay: Neurotoxicity in rat at 30 mg/kg, po after 2 hrs by rotarod test; type: toxicity, organism-based; conditions: in vivo
# [21] = tested on: Mus musculus; assay: Neurotoxicity in mouse at 100 mg/kg, ip after 4 hrs by rotarod test; type: toxicity, organism-based; conditions: in vivo; in short: as §2
# [22] = tested on: Rattus norvegicus; assay: Neurotoxicity in rat at 30 mg/kg, po after 4 hrs by rotarod test; type: toxicity, organism-based; conditions: in vivo
# [23] = tested on: Vibrio harveyi; assay: Mutagenicity in Vibrio harveyi BB7 assessed as number of colonies after 48 hrs (reference value: 13 to 14 no_unit); type: ADME, organism-based; conditions: in vivo
# In short: (§5)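 Vibrio harveyi mutagenicity test: test compound was added to exponentially growing cultures (A600 = 0.1, 30 °C) and grown to OD600 0.3–0.4. Then 5 × 10^6 cells were plated on BOSS agar with neomycin (final 100 µg/mL) and incubated 48 h at 30 °C. Neomycin-resistant colonies were counted. Triplicate; controls were water, DMSO and NQNO 40 ng/mL.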
# [24] = tested on: Vibrio harveyi; assay: Antimutagenic activity against Vibrio harveyi BB7X assessed as inhibition of NQNO-induced mutagenicity after 48 hrs; type: functional
# In short: (§6)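 V. harveyi cultures grown exponentially to A600 0.1 at 30 °C, exposed to test compound for 15 min, then to NQNO, and grown on to A600 0.3–0.4. 5 × 10⁶ cells plated on BOSS agar with neomycin (100, final). Neomycin-resistant colonies counted after 48 h at 30 °C. Result given as % inhibition of NQNO mutagenicity; three independent repeats.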
# [25] = tested on: Rattus norvegicus; assay: Anticonvulsant activity in rat assessed as protection against maximal electric shock-induced seizures at 30 mg/kg, po measured after 0.5 hrs; type: functional, organism-based; in short: as §4
# [26] = tested on: Vibrio harveyi; assay: Antimutagenic activity against Vibrio harveyi BB7XM assessed as inhibition of NQNO-induced mutagenicity after 48 hrs; type: functional; in short: as §6
# [27] = tested on: Vibrio harveyi; assay: Mutagenicity in Vibrio harveyi BB7M assessed as number of colonies after 48 hrs (reference value: 13 to 14 no_unit); type: ADME, organism-based; conditions: in vivo; in short: as §5
# [28] = tested on: Rattus norvegicus; assay: Anticonvulsant activity in rat assessed as protection against maximal electric shock-induced seizures at 30 mg/kg, po measured after […]; type: functional, organism-based
# [29] = tested on: Vibrio harveyi; assay: Antimutagenic activity against Vibrio harveyi BB7 assessed as inhibition of NQNO-induced mutagenicity after 48 hrs; type: functional; in short: as §6
# [30] = tested on: Vibrio harveyi; assay: Mutagenicity in Vibrio harveyi BB7XM assessed as number of colonies after 48 hrs (reference value: 14 no_unit); type: ADME, organism-based; conditions: in vivo; in short: as §5
# [31] = tested on: Vibrio harveyi; assay: Mutagenicity in Vibrio harveyi BB7X assessed as number of colonies after 48 hrs (reference value: 15 to 16 no_unit); type: ADME, organism-based; conditions: in vivo; in short: as §5
# [32] = tested on: Vibrio harveyi; assay: Antimutagenic activity against Vibrio harveyi BB7M assessed as inhibition of NQNO-induced mutagenicity after 48 hrs; type: functional; in short: as §6
# [33] = tested on: Mus musculus; assay: Neurotoxicity in mouse at 100 mg/kg, ip after 2 hrs by rotarod test; type: toxicity, organism-based; conditions: in vivo; in short: as §2
# [34] = tested on: Mus musculus; assay: Neurotoxicity in mouse at 300 mg/kg, ip after 4 hrs by rotarod test; type: toxicity, organism-based; conditions: in vivo; in short: as §2
# [35] = tested on: Mus musculus; assay: Anticonvulsant activity in mouse assessed as protection against subcutaneous pentylenetetrazol-induced seizures at 300 mg/kg, ip measured after 0.5 hrs; type: functional, organism-based; in short: as §3
# [36] = tested on: Mus musculus; assay: Anticonvulsant activity in mouse assessed as protection against maximal electric shock-induced seizures at 300 mg/kg, ip measured after 4 hrs; type: functional, organism-based; in short: as §1
# [37] = tested on: Mus musculus; assay: Anticonvulsant activity in mouse assessed as protection against maximal electric shock-induced seizures at 300 mg/kg, ip measured after 0.5 hrs; type: functional, organism-based; in short: as §1
# [38] = tested on: Mus musculus; assay: Anticonvulsant activity in mouse assessed as protection against maximal electric shock-induced seizures at 3 mg/kg, ip measured after 0.5 hrs; type: functional, organism-based; in short: as §1
# [39] = tested on: Mus musculus; assay: Anticonvulsant activity in mouse assessed as protection against maximal electric shock-induced seizures at 10 mg/kg, ip measured after 0.5 hrs; type: functional, organism-based; in short: as §1
SMILES,Activity [1],Activity [2],Activity [3],Activity [4],Activity [5],Activity [6],Activity [8],Activity [9],Activity [10],Activity [11],Activity [12],Activity [15],Activity [17],Activity [18],Activity [19],Activity [20],Activity [21],Activity [22],further results
CCC(CO)NCCOCCOc1c(C)cccc1C (stereo unspecified),Active,inactive,Toxic,inactive,Non-toxic,Non-toxic,inactive,inactive,Toxic,inactive,inactive,–,–,–,–,–,–,–,Activity [7]: inactive
Cc1cc(C)c(OCCNC(C)CO)c(C)c1 (stereo unspecified),Active,inactive,Toxic,inactive,Non-toxic,Non-toxic,inactive,inactive,Toxic,inactive,inactive,inactive,Non-toxic,Non-toxic,Non-toxic,Non-toxic,Non-toxic,Non-toxic,Activity [13]: inactive; Activity [14]: inactive; Activity [16]: inactive
Cc1cccc(C)c1OCCOCCN[C@@H]1CCCC[C@H]1O (racemic),Active,inactive,Toxic,inactive,Non-toxic,Non-toxic,inactive,inactive,Non-toxic,inactive,inactive,inactive,Non-toxic,Non-toxic,Non-toxic,Non-toxic,Non-toxic,Non-toxic,Activity [13]: inactive; Activity [23]: 29; inhibition (INH) [24]: 52%; Activity [16]: inactive; Activity [25]: inactive; inhibition (INH) [26]: 33%; Activity [27]: 26; Activity [28]: inactive; inhibition (INH) [29]: 82%; Activity [30]: 22; Activity [31]: 25; inhibition (INH) [32]: 75%
Cc1cccc(OCCN2CCC(O)CC2)c1C,–,–,–,–,–,–,–,–,–,–,–,–,–,–,–,–,Non-toxic,–,Activity [33]: Non-toxic
Cc1cccc(C)c1OCCOCCNC(C)CO (stereo unspecified),–,inactive,Toxic,inactive,Non-toxic,Non-toxic,inactive,inactive,Toxic,inactive,–,inactive,–,–,–,–,Non-toxic,–,Activity [23]: 24; inhibition (INH) [24]: 27%; Activity [34]: Non-toxic; inhibition (INH) [26]: 48%; Activity [27]: 27; inhibition (INH) [29]: 70%; Activity [30]: 19; Activity [31]: 29; inhibition (INH) [32]: 75%
Cc1cc(C)c(OCCNCC(O)c2ccccc2)c(C)c1 (stereo unspecified),Active,inactive,–,–,Non-toxic,Non-toxic,inactive,inactive,Non-toxic,inactive,inactive,–,Non-toxic,Non-toxic,Non-toxic,Non-toxic,Non-toxic,Non-toxic,Activity [14]: inactive; Activity [34]: Non-toxic; Activity [35]: inactive; Activity [36]: Active; Activity [28]: inactive; Activity [37]: Active
Cc1cc(C)c(OCCN[C@H](C)CO)c(C)c1,Active,inactive,Toxic,inactive,Non-toxic,Non-toxic,Active,inactive,Toxic,inactive,inactive,inactive,–,–,–,–,Non-toxic,–,Activity [38]: inactive; Activity [39]: inactive
